In brackets after ≈: the same amount, converted by molar mass.
Columns and labels:
[1] = WHO-TDR: Cytotoxicity; type: toxicity, cell-based; conditions: human, MRC5 cells
Leishmania infantum = experiment: WHO-TDR: Leishmaniasis; type: functional, organism-based, Mus musculus; conditions: Macrophage
Summary of the method: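 Whole-organism screen of a 10,000-compound diverse library from Life Chemicals, filtered for drug-likeness and reactive groups, against intracellular amastigotes of Leishmania infantum MHOM/MA(BE)/67 in murine peritoneal macrophage host cells. The assay followed previously published standard procedures, with a reference drug as positive control. Antiparasitic potency is reported as IC50.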

Trypanosoma cruzi = experiment: WHO-TDR: Chagas disease; type: functional, organism-based, Homo sapiens; conditions: MRC5
Summary of the method: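 A diverse library of 10,000 compounds from Life Chemicals, filtered for drug-likeness and reactive groups, was screened against intracellular amastigotes of Trypanosoma cruzi Tulahuen CL2 beta-galactosidase strain. The parasites were grown in MRC-5SV2 human lung fibroblast host cells, and a reference drug served as positive control under previously published standard procedures. Antiparasitic potency is given as IC50.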

[2] = system: Trypanosoma brucei brucei; experiment: WHO-TDR: Human African Trypanosomiasis (HAT); type: functional, organism-based; conditions: Squib-427
Summary of the method: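 Whole-organism screen of a 10,000-compound diverse library from Life Chemicals, filtered for drug-likeness and reactive groups, against bloodstream forms of Trypanosoma brucei Squib 427 strain. The assay followed previously published standard procedures, with reference drugs as positive controls. Antiparasitic potency is reported as IC50.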

Brugia malayi = experiment: WHO-TDR: Lymphatic Filariasis; type: functional; design: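 tested at 10 µM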
Summary of the method: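 The screening set was a 10,000-compound diverse library from Life Chemicals, filtered for drug-likeness and for reactive groups. It was run against Brugia malayi microfilariae as whole organisms, using previously published standard procedures. Reference drugs acted as positive controls, and activity is reported both as percent inhibition and as IC50.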

Plasmodium falciparum K1 = experiment: WHO-TDR: Malaria; type: functional, organism-based, Homo sapiens; conditions: Erythrocyte
Summary of the method: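 Whole-organism screen of a 10,000-compound diverse library from Life Chemicals, filtered for drug-likeness and reactive groups, against intra-erythrocytic Plasmodium falciparum K1 strain in human red blood cells. The assay followed previously published standard procedures, with a reference drug as positive control. Antiplasmodial potency is reported as IC50.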

Onchocerca ochengi = experiment: WHO-TDR: Onchocerciasis; type: functional; design: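 at 12.5 µM on microfilariae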
Summary of the method: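 Percent inhibition and IC50 describe activity against microfilariae of Onchocerca ochengi or Onchocerca lienalis, used as animal-pathogen substitutes for the human parasite. The compounds tested made up a 10,000-member diverse library from Life Chemicals.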

Schistosoma mansoni = experiment: WHO-TDR: Schistosomiasis; type: functional; design: concentration or dose not given beside the values
Summary of the method: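 Percent inhibition and IC50 describe activity against whole Schistosoma mansoni worms of the Puerto Rican strain, tested as larvae and/or adults. The compounds screened were a diverse set of 10,000 from Life Chemicals, filtered for drug-likeness and reactive groups. Testing followed previously published standard procedures, with a reference drug as positive control.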

| SMILES | IC50 [1] [µg/mL] | IC50 (Leishmania infantum) [µg/mL] | IC50 (Trypanosoma cruzi) [µg/mL] | IC50 [2] [µg/mL] | % Inhibition (Brugia malayi) [%] | IC50 (Plasmodium falciparum K1) [µg/mL] | % Inhibition (Onchocerca ochengi) [%] | % Inhibition (Schistosoma mansoni) [%] |
| --- | --- | --- | --- | --- | --- | --- | --- | --- |
| O=C(CC(c1ccccc1)c1ccccc1)NCCCn1nc(-c2ccncc2)ccc1=O | > 13.2 | > 13.2 | 5.91 (≈ 13.5 µM) | 7.53 (≈ 17.2 µM) | 0 | 5.95 (≈ 13.6 µM) | 100 | 0 |
| O=C(Cc1csc(SCC(=O)c2ccccc2)n1)NCCC1=CCCCC1 | > 12 | > 12 | 3.65 (≈ 9.11 µM) | 5.07 (≈ 12.6 µM) | 0 | > 12 | 100 | 33.3 |
| O=c1ccc(-c2ccncc2)nn1CCNS(=O)(=O)c1ccc2c(c1)CCCC2 | > 12.3 | > 12.3 | > 12.3 | > 12.3 | 0 | > 12.3 | 100 | 0 |
| O=C(Cc1csc(NC(=O)c2ccc[nH]c2=O)n1)NCc1ccncc1 | > 11.1 | > 11.1 | > 11.1 | > 11.1 | 20 | > 11.1 | 0 | 100 |
| CCc1nnc(NS(=O)(=O)c2ccc(NC(=O)c3nc4ccccc4s3)cc2)s1 | > 13.4 | > 13.4 | > 13.4 | > 13.4 | 0 | > 13.4 | 100 | 0 |
| O=c1ccc(-c2ccc(F)cc2)nn1CCCNS(=O)(=O)c1cc(F)ccc1F | 3.28 (≈ 7.74 µM) | > 12.7 | > 12.7 | 4.24 (≈ 10 µM) | 0 | > 12.7 | 100 | 0 |
| COc1nn(C)cc1-c1nnc(SCC(=O)N2CCC(Cc3ccccc3)CC2)n1C | 5.88 (≈ 13.3 µM) | 4.28 (≈ 9.71 µM) | 3.01 (≈ 6.84 µM) | 0.428 (≈ 0.971 µM) | 0 | 3.65 (≈ 8.28 µM) | 100 | 0 |
| O=S(=O)(CCCOc1ccc(F)cc1)NC1CCN(Cc2ccccc2)CC1 | > 12.2 | > 12.2 | > 12.2 | 3.86 (≈ 9.49 µM) | 0 | > 12.2 | 100 | 50 |
| COc1ccc(-c2nnc(NC(=O)c3ccn(C)n3)o2)cc1OC | 1.41 (≈ 4.28 µM) | > 9.88 | > 9.88 | > 9.88 | 0 | > 9.88 | 100 | 25 |
| O=c1c2nccnc2n(Cc2cccc(C(F)(F)F)c2)c(=O)n1Cc1ccc(F)cc1 | 10 (≈ 23.2 µM) | > 12.9 | 1.19 (≈ 2.76 µM) | 4.08 (≈ 9.49 µM) | 0 | 7.26 (≈ 16.9 µM) | 100 | 25 |
| Cc1ccnc(Nc2ccc(NCCNS(=O)(=O)c3cccc(Cl)c3)nn2)c1 | > 12.6 | > 12.6 | > 12.6 | 4.02 (≈ 9.6 µM) | 0 | > 12.6 | 100 | 0 |
| COc1ccc(OC)c(S(=O)(=O)NCCNc2ccc(Nc3cc(C)ccn3)nn2)c1 | > 13.3 | > 13.3 | > 13.3 | 4.66 (≈ 10.5 µM) | 50 | 5.13 (≈ 11.5 µM) | 100 | 0 |
| CS(=O)(=O)N1CCCCC1C(=O)Nc1nc(-c2ccc(F)cc2)cs1 (centres undefined) | > 11.5 | > 11.5 | 3.82 (≈ 9.95 µM) | 5.4 (≈ 14.1 µM) | 0 | > 11.5 | 100 | 0 |
| CC(C)CC(=O)NCCOc1ccc2nnc(-c3ccccc3)n2n1 | > 10.2 | 0.33 (≈ 0.972 µM) | > 10.2 | > 10.2 | 33.33 | > 10.2 | 0 | 16.7 |
| COc1ccc(CCC(=O)NCCc2ccc(N3CCCC3)cc2)cc1 | > 10.6 | 0.342 (≈ 0.97 µM) | > 10.6 | > 10.6 | 0 | > 10.6 | 0 | 0 |
| O=C(Cc1cccs1)N1CCN(c2nccn2-c2cccc(Cl)c2)CC1 | > 12.7 | 0.411 (≈ 1.06 µM) | 7.14 (≈ 18.5 µM) | 4.77 (≈ 12.3 µM) | 0 | 12 (≈ 31.1 µM) | 50 | 0 |
| O=S(=O)(CCCOc1ccc(F)cc1)N1CCc2ccccc21 | > 10.1 | > 10.1 | 3.09 (≈ 9.2 µM) | 3.22 (≈ 9.6 µM) | 0 | > 10.1 | 100 | 0 |
| COc1ccc(C(CNS(=O)(=O)c2ccc(Cl)s2)N2CCOCC2)cc1 (centres undefined) | > 12.5 | > 12.5 | > 12.5 | > 12.5 | 0 | > 12.5 | 100 | 0 |
| Cc1ccnc(Nc2ccc(NCCNC(=O)c3cccc(C(F)(F)F)c3)nn2)c1 | 9.41 (≈ 22.6 µM) | > 12.5 | > 12.5 | > 12.5 | 0 | 1.48 (≈ 3.56 µM) | 100 | 0 |
| Cc1ccc(S(=O)(=O)N(CC(O)CNCc2ccco2)c2ccc(F)cc2)cc1 (centres undefined) | > 16.2 | > 16.2 | 5.67 (≈ 13.5 µM) | 5.19 (≈ 12.4 µM) | 0 | 1.27 (≈ 3.04 µM) | 100 | 0 |
| Cc1cc(=O)n2c(-c3cccc(NC(=O)Nc4ccc(F)cc4)c3)csc2n1 | > 11.8 | 0.383 (≈ 0.971 µM) | > 11.8 | > 11.8 | 0 | > 11.8 | 0 | – |
| CN(C)c1ccc(NC(=O)Cc2csc(SCc3ccncc3)n2)cc1 | > 11.5 | 3.65 (≈ 9.49 µM) | 3.47 (≈ 9.03 µM) | > 11.5 | 0 | > 11.5 | 100 | – |
